The list is not random: actives were taken first. Their share in the collection is about 0.63%.
STK33 kinase inh: blocks human STK33 kinase activity. Q9BYT3. purified STK33, MBP phosphorylation, ADP-Glo luminescence. inhibition, % at 10 µM. 0.073% of 320,000 active. AID 2661;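 active means inhibition at or above 25%, using the most active replicate where run in duplicate; inactive means inhibition below 25%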
MT1-MMP act inh: blocks activation of human MT1-MMP; P50281; GFP/RFP ratio change, % at 20 µM; HT1080 RFP-PRO-GFP cells, GFP/RFP ratio fluorescence, overnight; percent of plate control window, DMSO zero; 0.061% of 360,000 active;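 active means GFP/RFP ratio change of at least 30% with cell ATP level not reduced by more than half and red fluorescence within 50% of control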
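Test system: HT1080 cells expressing an RFP-PRO-GFP fluorescent reporter construct / Compound dosing: single-point 20 µM compound, 1% DMSO / Schedule: cells overnight before dosing, compound overnight, 37 °C, 5% CO2 / Evaluation: GFP/RFP fluorescence ratio / Control set: DMSO and RFP-L50D-GFP cell wells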
DSG3 Ab inh: blocks pemphigus antibody binding to human desmoglein-3; P32926; DSG3-coupled beads, scFv-anti-DSG3-GFP binding, flow cytometry; stronger effect = lower value; binding (percent of control), % at 10 µM; 0.48% of 310,000 active; AID 588358;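 active means binding more than 3 SD below its plate's average and above zero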;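 further: hits lower antibody fragment binding to DSG3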
Target sequence (P32926 whole entry, looked up, the tested form may be a part): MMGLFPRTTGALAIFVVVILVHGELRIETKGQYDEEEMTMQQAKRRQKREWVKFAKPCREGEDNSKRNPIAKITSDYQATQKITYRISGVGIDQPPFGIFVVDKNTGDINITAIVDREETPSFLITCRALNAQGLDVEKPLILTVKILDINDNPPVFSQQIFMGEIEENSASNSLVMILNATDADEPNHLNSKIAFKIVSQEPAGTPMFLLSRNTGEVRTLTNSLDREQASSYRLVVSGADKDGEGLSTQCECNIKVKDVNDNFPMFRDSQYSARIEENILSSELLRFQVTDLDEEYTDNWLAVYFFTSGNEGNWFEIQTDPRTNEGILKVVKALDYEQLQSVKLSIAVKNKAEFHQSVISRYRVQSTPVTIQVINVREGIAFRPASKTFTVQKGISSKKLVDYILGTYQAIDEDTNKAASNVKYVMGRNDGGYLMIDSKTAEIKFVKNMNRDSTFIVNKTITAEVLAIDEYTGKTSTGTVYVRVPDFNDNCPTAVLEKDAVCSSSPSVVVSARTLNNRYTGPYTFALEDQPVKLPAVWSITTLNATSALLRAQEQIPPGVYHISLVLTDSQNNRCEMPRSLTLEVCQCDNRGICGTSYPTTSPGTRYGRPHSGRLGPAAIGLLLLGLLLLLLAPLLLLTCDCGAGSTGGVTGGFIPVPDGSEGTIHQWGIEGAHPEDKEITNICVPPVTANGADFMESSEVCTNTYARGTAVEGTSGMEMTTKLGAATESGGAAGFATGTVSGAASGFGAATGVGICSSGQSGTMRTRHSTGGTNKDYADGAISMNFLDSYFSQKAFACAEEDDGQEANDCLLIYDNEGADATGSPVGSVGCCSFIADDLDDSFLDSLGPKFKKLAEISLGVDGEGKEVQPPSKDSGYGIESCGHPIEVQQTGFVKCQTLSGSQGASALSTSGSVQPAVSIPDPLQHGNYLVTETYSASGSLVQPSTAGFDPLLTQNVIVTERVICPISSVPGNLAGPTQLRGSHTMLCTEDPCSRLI
GSK3B inh: blocks human GSK3beta kinase activity; activity score (negative = inhibition), % at 10 µM; GST-GSK3beta kinase, ADP-Glo luminescence, 60 min; stronger effect = lower value; P49841; 0.038% of 300,000 active; AID 2097;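 active means more than half of replicate wells score below -50%, meaning over 50% inhibition versus plate controls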;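 further: 0% = median DMSO wells and -100% = median GW8510 positive control wells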
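Assay system: GST-fused GSK3beta enzyme, cell-free / Medium: Tris pH 7.5 buffer with MgCl2, DTT, BSA, heparin / Also added: peptide substrate plus 25 µM ATP (final) / Compound: 10 µM single point / Timing: kinase reaction with compound 60 min at room temperature / Detection: ADP-Glo luminescence / Benchmarks: DMSO neutral wells and GW8510 at 20 µM as positive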
GSK3 alpha inh: human GSK-3 alpha kinase inhibition; inhibition, % at 10 µM; ADP-Glo luminescence, 60 min; AID 2650; 0.1% of 320,000 active;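 active means more than half of replicates show inhibition above 20%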;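 further: GST-tagged GSK-3 alpha with peptide substrate and 25 µM ATP; 0% = DMSO neutral wells and 100% = GW8510 positive control wells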
* marks the source's active call; other numbers are inactive results; x = not tested or not shown.

SMILES	STK33 kinase inh	MT1-MMP act inh	DSG3 Ab inh	GSK3B inh	GSK3 alpha inh
O=C(NCCOc1ccccc1)C1C(=O)Nc2ccccc2C(=O)N1C1CCCCC1 (stereo unspecified)	x	-3	x	x	x
COc1cc(OC)cc(C(=O)Nc2cc(-c3cn4cccnc4n3)ccc2C)c1	x	1	-11*	0	x
CCNC(=O)C1(C)CCCN(Cc2ccc3ccccc3c2Br)C1 (stereo unspecified)	x	-4	x	x	x
CC1CC2=C(NC(=S)NC2c2cccc(F)c2)/C(=C/c2cccc(F)c2)C1 (stereo unspecified)	x	5	84	-1	x
CCn1c(C)nc2cc(C(=O)NNC(=O)CCC3CCCCC3)ccc21	-3	1	63*	0	-3
CCOC1(OCC)N=C(N)C2(C#N)C(c3ccc(NC(C)=O)cc3)C12C#N (stereo unspecified)	13	0	112	3	60*
Nc1nc2ncccn2c1-c1ccc(C(F)(F)F)cc1	x	2	x	x	x
O=C(Cc1cccc2ccccc12)N/N=C/c1ccc2cccc(O)c2n1	-2	2	59*	-1	-2
COc1cc(CNc2ccc(CNc3ncn[nH]3)cc2)cc(Cl)c1OCc1ccccc1	-1	0	82*	1	-3
COc1ccc2oc3cc(C)[n+]([O-])c(-c4ccc(C)cc4)c3c2c1	1	1	109	-55*	53*
Cc1nc2sccn2c(=O)c1S(=O)(=O)NCCc1ccc(Cl)cc1	-1	0	-7.6*	0	-1
COc1ccc(-c2nn(-c3ccccc3)cc2/C=C2/SC(=S)N(Cc3ccco3)C2=O)c(C)c1	-2	3	87*	0	1
COc1ccc(C(=O)O/N=C(/c2ccccc2)c2ccncc2)cc1	-2	2	101	1	2
CCCc1cc(=O)oc2cc(OCC(=O)NCC(O)c3ccccc3)ccc12 (stereo unspecified)	0	-2	0.7*	1	-4
Cc1cc(C)cc(NC(=O)Cn2ncn3c(cc4ccccc43)c2=O)c1	1	-4	82*	-1	6
CS(=O)(=O)Nc1cccc(-c2cc(NC=O)c3ncc(-c4ccc(F)c(Cl)c4)n3c2)c1	x	-5	x	x	x
CCCCOCCCNC(=O)C[C@@H]1C[C@@]2(C(=O)OC)CCCCC=C2N(Cc2cccc3ccccc23)C1=O	x	-3	x	x	x
CCN1/C(=C2\C(=O)N(C)C(=S)N2C)C=Cc2ccccc21	0	4	95	-2	1
Cn1c(SCc2nnc(-c3ccc(F)cc3)o2)nnc1C1COc2ccccc2O1 (stereo unspecified)	-1	x	114	-44	60*
COc1cccc(Cn2cnc(-c3ccccc3OC)c2C2CC2)c1	x	0	x	x	x
COc1cc(/C=N/Nc2ccc(C(F)(F)F)cn2)ccc1O	28*	-2	100	-37	4
Nc1nnn(CC(=O)N/N=C/c2cccc(Cl)c2)n1	1	4	77*	0	-2
COc1cc(/C=C/C=C2/CC/C(=C/C=C/c3ccc(O)c(OC)c3)C2=O)ccc1O	x	-2	36*	x	x
N#Cc1ccccc1CSc1nnc(-c2ccncc2)o1	2	1	106	-52*	21
COc1ccc(-c2nc(-c3ccccn3)no2)cc1	29*	2	92	-20	33
SMILES	STK33 kinase inh	MT1-MMP act inh	DSG3 Ab inh	GSK3B inh	GSK3 alpha inh
CCOC(=O)C1=C(C)Nc2ncnn2C1c1c[nH]c2ccccc12 (stereo unspecified)	-1	-11	102	-74*	71*
COC(=O)c1cccc(N2CCCC2=O)c1	-1	3	102	1	0
COc1ccc(-c2nc3ccc(C)cn3c2Cc2ccsc2)cc1OC	x	-4	x	x	x
COc1ccc(S(=O)(=O)N2CCC[C@H]2C(=O)N2CCC[C@H]2C(=O)NCc2ccc(F)cc2F)cc1C	x	5	x	x	x
CCOC(=O)[C@]12CCCC=C1N(Cc1ccc3c(c1)OCO3)C(=O)[C@H](CC(=O)N1CCCCC1)C2	x	0	x	x	x
C=C1C2=C(C(=O)N1OC)[C@@H](O)[C@@](C)(O)[C@@H](CCCCC)O2	x	-2	x	x	x
Cc1noc(C)c1CSCC(=O)Nc1cc(S(=O)(=O)N2CCOCC2)ccc1OCC(F)(F)F	-1	2	76*	3	-1
O=C(CN(C1CCCCC1)S(=O)(=O)c1ccccc1)N1CCCC1	4	6	102	1	3
Cc1ccc(C(=O)NC(=S)NCC(=O)c2ccccc2)cc1	-2	6	-20*	-1	1
COc1ccc(CCNC(=O)CSc2nc3[nH]ncc3c(=O)n2-c2ccc(Cl)cc2Cl)cc1OC	0	1	99	-4	10
COc1cc(NC(=O)COc2ccccc2[N+](=O)[O-])ccc1NC(=O)c1cccs1	x	-3	103	-1	x
COC(=O)[C@@]12C[C@@H](CC(=O)NCc3cccc(C(F)(F)F)c3)C(=O)N(Cc3ccc4c(c3)OCO4)C1=CCC(C)(C)C2	x	-1	x	x	x
O=C(NC1CC1)c1cc(-c2ccco2)nc2ccccc12	x	-4	72*	1	x
COc1cc(NC(=O)c2ccc(-c3ccc(F)c(F)c3)c3ccoc23)cc(OC)c1OC	x	-2	x	x	x
COC1(OC)N=C(N)C2(C#N)C(c3ccc(F)cc3)C12C#N (stereo unspecified)	-2	3	108	1	1
Nc1nc(N)nc(-c2cc(O)ccc2O)n1	70*	-11	104	x	66*
Cc1nn(-c2cccc(C(F)(F)F)c2)c(=O)c2ccccc12	-1	4	94*	1	0
CCOC(=O)[C@]12CCC=C1N(Cc1ccccc1)C(=O)[C@H](CC(=O)NCc1cccs1)C2	x	0	x	x	x
COC(=O)c1ccc2nc(-c3ccco3)c(Cc3ccccc3)n2c1	x	-6	x	x	x
CCOc1ccc(NC(=O)CSc2nc3c([nH]c4ccccc43)c(=O)n2C)cc1	0	4	104	2	0
COc1ccc(-c2[nH]c(-c3ccc(Cl)cc3)nc2SCC(=O)Nc2nccs2)cc1	-1	-6	73*	1	-4
COC(=O)c1ccc(COc2ccccc2/C=N/Nc2cccc(C(=O)O)c2)cc1	x	-1	107	x	x
Cc1ccc(C(=O)OCC(=O)Nc2cccc(S(=O)(=O)NC3=NCCCCC3)c2)c(C)c1	0	1	74*	-6	-1
CCOc1ccc(N2CC(C(=O)Nc3ccncc3)CC2=O)cc1 (stereo unspecified)	-1	2	54*	0	-1
O=c1c2cc(F)ccc2sn1-c1ccccc1Cl	x	-1	x	x	x
Cc1c(CN(C)C)c2c(n1C)C(=O)c1ccc(Br)cc1-2	1	4	98	-37	55*
CCc1nc2ccc(C(=O)NCCCn3ccnc3)cn2c1N(C)CCCc1ccccc1	x	-5	x	x	x

From PubChem
